One data set deals with T1, HCV NS3h (Hepatitis C virus genotype 1b, UniProt Q9WMX2).
T1 sequence (Q9WMX2 1190-1657 limits assumed): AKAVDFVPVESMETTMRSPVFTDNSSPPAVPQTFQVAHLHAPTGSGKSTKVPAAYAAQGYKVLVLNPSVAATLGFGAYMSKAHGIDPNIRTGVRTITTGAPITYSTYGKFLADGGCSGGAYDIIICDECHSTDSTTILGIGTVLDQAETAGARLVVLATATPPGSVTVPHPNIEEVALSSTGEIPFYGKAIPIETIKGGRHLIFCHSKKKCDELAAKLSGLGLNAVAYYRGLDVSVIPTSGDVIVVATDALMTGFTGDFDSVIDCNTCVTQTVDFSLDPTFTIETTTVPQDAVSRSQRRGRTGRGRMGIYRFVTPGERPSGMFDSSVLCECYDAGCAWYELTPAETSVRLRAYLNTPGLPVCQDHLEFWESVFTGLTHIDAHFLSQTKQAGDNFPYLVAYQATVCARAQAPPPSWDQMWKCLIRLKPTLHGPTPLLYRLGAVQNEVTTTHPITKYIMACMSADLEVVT
The experiment in a line: FP-based binding assay, NS3h displacement from Cy5-dT15 DNA. Also on record: species or system hepatitis C virus genotype 1b (con1). The following applies: for inhibition at 100 µM: read-out: NS3h (% I): percent inhibition of NS3h binding to Cy5-dT15, 100 μM of each compound; for NS3h (% I): percent inhibition of NS3h binding to Cy5-dT15: 100 μM of each compound; for ability to inhibit HCV helicase binding to DNA (in words): compared with ebselen. In outline: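 Fluorescence polarization with Cy5-dT15 and NS3h: excitation 635 nm; parallel and perpendicular emission read at 667 nm; G-factor taken from probe-only wells. % inhibition normalized to DMSO-only (negative) and 200 nM dT20 or 100 μM primuline (positive) controls. Single-point tests at 100 μM. IC50 is the concentration displacing 50% of NS3h from DNA. Reversibility: 10 μM NS3h preincubated 1 h with test compound, then diluted 100–100 000-fold into Cy5-dT15 and compared with untreated controls.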

A further data set addresses E. coli SSB (Escherichia coli, UniProt P0AGE0). The experiment in a line: FP-based binding assay with SSB in place of NS3h. The following applies: for inhibition at 100 µM: read-out: SSB (% I): percent inhibition of SSB binding to Cy5-dT15; for SSB binding inhibition relative to NS3h binding inhibition: 100 μM; for SSB (% I): percent inhibition of SSB binding to Cy5-dT15: 100 μM of each compound. The method, boiled down: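 Fluorescence polarisation assay with E. coli SSB in place of NS3h, using Cy5-dT15 (or Cy5-rU15 for titrations). Screen compounds were pin-transferred to 100 μM final, 1% DMSO. Excitation 635 nm, emission 667 nm; G-factor from probe-only wells. Percent inhibition was normalised to DMSO and to unlabeled dT20 or 100 μM primuline controls.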

Data set [1] concerns HCV genotype 2a isolate (JFH1). The following applies: 20 μM of each compound; ref Gastaminza et al.[9]; cited from earlier work.
Data set [2] has as its system HCV Con1/1b Rluc subgenomic replicon in Huh-7.5 cells. Briefly: HCV subgenomic replicon assay. In kind it is cell-based, hepatitis C virus genotype 1b. The following applies: for antiviral potency relative to ebsulfur/ebselen (times more potent): replicon; for therapeutic index (CC50/EC50): replicon EC50 and Huh7.5 CC50. The method, boiled down: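 Huh-7.5 cells carrying a stable genotype 1b Con1 Renilla luciferase subgenomic replicon (kept in 0.25 mg/mL Geneticin) were seeded at 10 × 10^3 per well. Two-fold compound series, 0.5% final DMSO, 3 days at 37 °C, 5% CO2. Washed cells were lysed and Renilla luminescence read. EC50 is the concentration halving Rluc; CC50 comes from a parallel CellTiter-Glo viability run; three independent titrations.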

For the next data set, the target named is NS3h_2a(JFH1) (Hepatitis C virus genotype 2a, JFH1, UniProt Q99IB8 1194-1661). The experiment in a line: fluorescence polarization. On the technique in general: In fluorescence polarisation assays a small probe gives low polarisation when free and higher when bound to something large.
In data set [3] the target is T2, NS3h_1b(con1) (Hepatitis C virus genotype 1b, con1 …, UniProt Q9WMX2 1190-1657). The experiment in a line: fluorescence polarization.
The target in the next data set is SSB (Escherichia coli, UniProt P0AGE0 1-178). Briefly: fluorescence polarization.
In data set [4] the target is T2, NS3h_1b(con1). Briefly: fluorescence polarization. This is another data set of the same source.
The target of data set [5] is T2, NS3h_1b(con1). Briefly: fluorescence polarization. The source holds these as a separate data set.

This is an account of results in publication PMC4201343 (ACS Chemical Biology, 2014).

Where a name gives a salt, the structure may show the parent alone. Read-outs that look alike come from different tables or passages of the source.

E. coli SSB, sequence (P0AGE0 2-178 limits assumed): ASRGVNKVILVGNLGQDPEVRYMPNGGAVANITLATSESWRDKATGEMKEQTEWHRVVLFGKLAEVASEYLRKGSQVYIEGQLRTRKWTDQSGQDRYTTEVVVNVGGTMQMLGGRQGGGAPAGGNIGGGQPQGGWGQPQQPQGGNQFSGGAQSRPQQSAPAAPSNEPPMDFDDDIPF
SSB, sequence (P0AGE0 whole entry): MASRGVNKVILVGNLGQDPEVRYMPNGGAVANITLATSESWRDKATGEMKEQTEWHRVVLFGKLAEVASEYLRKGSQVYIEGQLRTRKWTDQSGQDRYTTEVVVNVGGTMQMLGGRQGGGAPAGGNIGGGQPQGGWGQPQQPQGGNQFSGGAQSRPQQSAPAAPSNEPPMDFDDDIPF
NS3h_2a(JFH1), sequence (Q99IB8 1194-1661): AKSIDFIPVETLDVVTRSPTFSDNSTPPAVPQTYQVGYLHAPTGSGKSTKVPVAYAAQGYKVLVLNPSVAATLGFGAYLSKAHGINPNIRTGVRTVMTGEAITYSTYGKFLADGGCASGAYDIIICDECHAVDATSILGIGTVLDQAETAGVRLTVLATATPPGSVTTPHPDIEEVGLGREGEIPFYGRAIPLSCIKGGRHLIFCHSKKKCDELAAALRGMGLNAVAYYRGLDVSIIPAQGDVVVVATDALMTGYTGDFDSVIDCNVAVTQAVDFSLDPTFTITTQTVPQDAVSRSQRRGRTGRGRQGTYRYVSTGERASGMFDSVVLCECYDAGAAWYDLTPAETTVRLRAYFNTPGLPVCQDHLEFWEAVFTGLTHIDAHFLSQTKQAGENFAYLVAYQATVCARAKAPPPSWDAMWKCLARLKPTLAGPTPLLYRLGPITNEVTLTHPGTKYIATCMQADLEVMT

In the case of `CCCCCCCCCOc1ccc2[nH]cc(CCN)c2c1` [5-Nonyloxy-tryptamine], the inhibition at 100 µM on HCV NS3h was -8%; at E. coli SSB, 67%. The “HCV (% I): percent inhibition of HCV replication in cells” value (from here on “HCV (% I): percent inhibition”) in [1] was 100%.

`COc1cccc2c1C(=O)c1c(O)c3c(c(O)c1C2=O)C[C@@](O)(C(=O)CO)C[C@@H]3O[C@H]1C[C@H](N)[C@H](O)[C@H](C)O1` [Doxorubicin Hydrochloride]: the inhibition at 100 µM turned out to be 8% at HCV NS3h and 90% at E. coli SSB. The “HCV (% I): percent inhibition” value in [1] is 100%.

On to `C=CC1=C(C(=O)O)N2C(=O)[C@@H](NC(=O)C(=NOCC(=O)O)c3csc(N)n3)[C@H]2SC1.O` [HMS2052E19], for which the “NS3h (% I): percent inhibition of NS3h binding to Cy5-dT15” value (“NS3h (% I): percent inhibition” for short) at HCV NS3h was determined as 28%. At E. coli SSB, the “SSB binding inhibition relative to NS3h binding inhibition” value is on record as 3–4 times and the “SSB (% I): percent inhibition of SSB binding to Cy5-dT15” value (“SSB (% I): percent inhibition” below) was determined as 95%. Moreover, in data set [1], the “HCV (% I): percent inhibition” value is on record as less than 0%.

`CS(=O)(=O)Nc1ccc(Cc2noc(-c3ccc4[nH]cc(CCN)c4c3)n2)cc1.O` [L 694247]: the “NS3h (% I): percent inhibition” value on HCV NS3h is 3%. For the same molecule, on E. coli SSB, the “SSB (% I): percent inhibition” value was 37%. Besides, in [1], the “HCV (% I): percent inhibition” value is given as less than 0%.

For the molecule `O=C1c2c(O)ccc(O)c2C(=O)c2c(NCCNCCO)ccc(NCCNCCO)c21` [Mitoxantrone], the “NS3h (% I): percent inhibition” value at HCV NS3h (100 µM) is on record as 125%; at HCV NS3h (listed as mitoxantrone, 100 µM) it was “more than 50%”. Also, the inhibition at 100 µM at E. coli SSB turned out to be 121%.

`CN(C)[C@@H]1C(O)=C(C(=O)NCN2CCCC2)C(=O)[C@@]2(O)C(O)=C3C(=O)c4c(O)cccc4[C@@](C)(O)[C@H]3C[C@@H]12` [Rolitetracycline]: the inhibition at 100 µM is -4% on HCV NS3h and 45% at E. coli SSB. Besides, in data set [1], the “HCV (% I): percent inhibition” value is given as less than 0%.

Consider `Cl.NC1CCN(c2cccc(Cl)n2)CC1` [SR 57227A], for which the “NS3h (% I): percent inhibition” value at HCV NS3h is “–1%”. The “SSB (% I): percent inhibition” value on E. coli SSB is 133%. Further, the “HCV (% I): percent inhibition” value in [1] was 12%.

For the molecule `CC(O)CO.N[C@@H](C(=O)N[C@@H]1C(=O)N2C(C(=O)O)=C(CSc3cn[nH]n3)CS[C@H]12)c1ccc(O)cc1` [Seapuron], the “NS3h (% I): percent inhibition” value on HCV NS3h is 22%. Moreover, at E. coli SSB, the “SSB binding inhibition relative to NS3h binding inhibition” value is given as 3–4 times and the “SSB (% I): percent inhibition” value is 56%. For the same molecule, the “HCV (% I): percent inhibition” value in data set [1] is less than 0%.

`C=CC1=C(C(=O)O)N2C(=O)[C@@H](NC(=O)C(=NO)c3csc(N)n3)[C@H]2SC1` [Spectrum 001824]: the “NS3h (% I): percent inhibition” value on HCV NS3h is recorded as 11%. Moreover, the “SSB (% I): percent inhibition” value at E. coli SSB is 96%. The “HCV (% I): percent inhibition” value in data set [1] is on record as 5.8%.

On to `O=c1c2cc(F)c(F)cc2sn1-c1ccccc1` [compound 2, 5,6-Difluoro-2-phenylbenzo[d]isothiazol-3(2H)-one], for which, in [2], the “antiviral potency relative to ebsulfur/ebselen (times more potent)” value is on record as approximately 10 times and the “therapeutic index (CC50/EC50)” value was approximately 1.

On to `O=c1c2ccc(Br)cc2sn1-c1ccccc1` [compound 3, 6-Bromo-2-phenylbenzo[d]isothiazol-3(2H)-one], for which, in data set [2], the “antiviral potency relative to ebsulfur/ebselen (times more potent)” value is recorded as approximately 10 times and the “therapeutic index (CC50/EC50)” value was approximately 1.

For `O=C(CCn1sc2ccccc2c1=O)Nc1ccccc1` [compound 13, 3-(3-Oxobenzo[d]isothiazol-2(3H)-yl)-N-phenylpropanamide], the “decrease in the ability to inhibit HCV helicase (longer linker)” value on HCV NS3h (relative to peptide-linker analogues) was 10 fold.

For `O=c1cc(-c2ccccc2)sn1-c1ccccc1` [compound 14, 2,5-Diphenylisothiazol-3(2H)-one], the “ability to inhibit HCV helicase binding to DNA (in words)” value at HCV NS3h is “complete loss of activity”.

In the case of `Cn1c2ccccc2c(=O)n1-c1ccccc1` [compound 15, 1-Methyl-2-phenyl-1H-indazol-3(2H)-one], the “ability to inhibit HCV helicase binding to DNA (in words)” value on HCV NS3h is “complete loss of activity”.

B1: Cy5-dT20 (ssDNA)
DNA: TTTTTTTTTTTTTTTTTTTT
As for B1, the binding signal with NS3h_2a(JFH1) was ~2 Ka relative to NS3h_1b(con1); with NS3h_1b(con1) [3], 1 Ka relative to NS3h_1b(con1).

B2: Cy5-dT15 (ssDNA)
DNA: TTTTTTTTTTTTTTT
In the case of B2, the binding result in the data set with SSB and with NS3h_1b(con1) [4] was “binds” throughout.

B3: Cy5-rU15 (ssRNA)
RNA: UUUUUUUUUUUUUUU
For B3, the binding result with SSB and with NS3h_1b(con1) [5] was “binds” throughout.

Broadly, the inhibition is the drop in the measured response relative to a control, in per cent.
